Measurements reported in ChEMBL document CHEMBL1124344, “5-Piperazinylalkyl-2(3H)-oxazolones with neuroleptic activity” (J Med Chem, 1989).

Legend:
[1] = test system: Mus musculus; assay: Antagonistic activity against amphetamine-induced hypermotility, after 1 hour of peroral administration in mouse; type: functional; conditions: po
Procedure, shortened: (§1)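 Male mice in groups of five, fasted overnight, given oral drug in arabic gum suspension (10 mL/kg) 1 or 5 h ahead. Amphetamine 4 mg/kg ip given 30 min after drug. Ten minutes later locomotion is recorded for 15 min in a photocell actophotometer. ED50 is 50% reduction versus control hypermotility, by probit analysis. Parenthetical entries give the maximal dose and percent activity.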

[2] = test system: Mus musculus; assay: Antagonistic activity against amphetamine-induced hypermotility, after 5 hour of peroral administration in mouse; type: functional; conditions: po; procedure, shortened: as §1
[3] = test system: Mus musculus; assay: Anticonvulsant activity against tryptamine-induced convulsions, after 1 hour of peroral administration in mouse; type: functional; conditions: po
Procedure, shortened: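 Compounds were dosed as bases suspended in arabic gum at 10 mL/kg orally, after an overnight fast, with vehicle controls. Protection meant no bilateral forepaw clonic seizures or head twitches (tryptamine), or no tonic hind-limb extension (the other two). ED50 is the dose protecting 50%, by probit analysis.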

[4] = test system: Mus musculus; assay: Inhibition against apomorphine-induced climbing, after 5 hour of peroral administration in mouse; type: functional; conditions: po
Procedure, shortened: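 Mice were dosed orally (gum arabic suspension, 10 mL/kg, fasted), then given apomorphine 1 mg/kg sc and placed in cylindrical cages with vertical metal bars. Climbing was scored 0 for four paws on the floor, 1 for forefeet on the wall, 2 for four paws on the wall. ED50 is the dose halving the control score.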

[5] = test system: Mus musculus; assay: Inhibition against apomorphine-induced turning, after 1 hr of peroral administration in mouse; type: functional; conditions: po
Procedure, shortened: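 Mice were lesioned unilaterally with intranigrostriatal 6-hydroxydopamine (20 µg). At 7 days, strong contraversive turners 15 min after apomorphine 2 mg/kg ip were selected. A week later they were dosed orally and rechallenged. Fewer than six full rotations in 2 min counted as protection. ED50 is the dose protecting 50%.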

[6] = test system: Mus musculus; assay: Contractile activity in skeletal muscles, after 1 hour of peroral administration in mouse; type: functional; conditions: Muscle tissue, po
Procedure, shortened: (§2)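 Male mice were placed for 1 h on a 60° inclined wire screen just after dosing and 4 h later. In a second test, trained mice hung by the forepaws from a horizontal 1.8 mm wire 15 cm up; normal mice touch it with a hind paw within 2 s and stay ≥1 min. ED50 is the dose making 50% fall. Dosing was oral in gum arabic suspension at 10 mL/kg after an overnight fast.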

[7] = test system: Mus musculus; assay: Contractile activity in skeletal muscles, after 5 hour of peroral administration in mouse; type: functional; conditions: Muscle tissue, po; procedure, shortened: as §2
[8] = test system: Mus musculus; assay: Suppression of aggressive behavior, after 5 hour of peroral administration in mouse; type: functional; conditions: po
Procedure, shortened: (§3)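 Male mice made aggressive by isolation in individual black cages for about 1 month plus weekly testosterone cyclopentylpropionate 250 mg/kg sc; pairs preselected for attack on a nonisolated male within 15 min. Oral dosing (arabic gum, 10 mL/kg) 1 or 5 h before test, overnight fast. ED50 = dose suppressing aggression in 50% of animals, probit analysis.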

[9] = test system: Mus musculus; assay: Potentiation against pentobarbital-induced sleeping, after 1 hour of peroral administration in mouse; type: functional; conditions: po
Procedure, shortened: (§4)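 Female mice fasted overnight, dosed orally 1 or 5 h beforehand as arabic gum suspension, 10 mL/kg, with vehicle controls. Subhypnotic pentobarbital 10 mg/kg iv; 3 min later placed on back, effect scored as complete loss of righting reflex for at least 15 s. ED50 = dose producing this in 50% of mice, probit analysis.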

[10] = test system: Mus musculus; assay: Potentiation against pentobarbital-induced sleeping, after 5 hour of peroral administration in mouse; type: functional; conditions: po; procedure, shortened: as §4
[11] = species on record: Rattus norvegicus; assay: Body weight gain, after 2 hour period of conditioned feeding in rats; type: functional
Procedure, shortened: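 Female rats (250–280 g) were kept singly on a 22-h food deprivation schedule, with pellets 10–12 a.m. and water always available. After 30–40 days of training they were dosed 1 h before the 2-h feeding and weighed before and after it. Weight gain was expressed as a percentage of the two preceding control days. ED50 is the dose giving 50% reduction.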

[12] = test system: Rattus norvegicus; assay: Activity to evoke catalepsy, after 1 hour of peroral administration in rats; type: functional; conditions: po
Procedure, shortened: (§5)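 Rats fasted overnight and given oral doses in arabic gum suspension (10 mL/kg), 1 h before screening or 1 and 5 h before profile testing. Forelegs placed on a horizontal bar 7 cm high, three times at 5-min intervals. Immobility of at least 15 s counts as catalepsy. ED50 is the dose giving catalepsy in 50% of rats, by probit analysis. Parenthetical entries give the maximal dose and percent activity.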

[13] = test system: Rattus norvegicus; assay: Antagonistic activity against amphetamine-induced stereotypy, after 1 hour of peroral administration in rats; type: functional; conditions: po
Procedure, shortened: (§6)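 Male rats dosed orally (arabic gum suspension, 10 mL/kg, fasted overnight) 1 or 5 h beforehand. Amphetamine 7.5 mg/kg iv, with stereotyped movements scored as present or absent 1 h later. ED50 is the dose inhibiting stereotypy in 50% of rats, by probit analysis. Parenthetical entries give the maximal dose and percent activity.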

[14] = test system: Rattus norvegicus; assay: Antagonistic activity against amphetamine-induced stereotypy, after 5 hour of peroral administration in rats; type: functional; conditions: po; procedure, shortened: as §6
[15] = test system: Rattus norvegicus; assay: Antagonistic activity against apomorphine-induced stereotypy, after 1 hour of peroral administration in rats; type: functional; conditions: po
Procedure, shortened: (§7)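 Male rats fasted overnight and given oral doses in arabic gum suspension (10 mL/kg) 1 h, or 1 and 5 h, before challenge. Apomorphine 3 mg/kg iv, with stereotypy observed 20 min later. ED50 is the dose inhibiting stereotypy in 50% of rats, per Janssen's method. Parenthetical entries give the maximal dose and percent activity.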

[16] = test system: Rattus norvegicus; assay: Antagonistic activity against apomorphine-induced stereotypy, after 5 hour of peroral administration in rats; type: functional; conditions: po; procedure, shortened: as §7
[17] = test system: Rattus norvegicus; assay: Inhibition against conditioned avoidance response, after 1 hour of peroral administration in rats; type: functional; conditions: po
Procedure, shortened: (§8)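 Male rats were trained in a shuttle box to avoid grid-floor shock by crossing compartments during a warning period. Dosing was oral as a gum arabic suspension at 10 mL/kg after an overnight fast. Percent inhibition was computed against a pretraining test. ED50 is the dose giving 50% inhibition.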

[18] = test system: Rattus norvegicus; assay: Inhibition against conditioned avoidance response, after 5 hour of peroral administration in rats; type: functional; conditions: po; procedure, shortened: as §8
[19] = test system: Canis familiaris; assay: Antagonistic activity against apomorphine-induced emesis, after 5 hour of peroral administration in dogs; type: functional; conditions: Canis lupus familiaris, po
Procedure, shortened: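 Male and female dogs pretreated orally, then challenged with apomorphine 0.3 mg/kg sc. Complete protection from vomiting for 30 min after apomorphine is the criterion. ED50 is the dose protecting 50% of dogs, per Janssen's method.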

[20] = test system: Mus musculus; assay: Inhibition of spontaneous motor activity in mouse, by administering perorally; type: functional; conditions: po
Procedure, shortened: (§9)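 Mice fasted overnight, then dosed orally with compound (weighed as base) suspended in arabic gum, 10 mL/kg, with vehicle controls; 1 h pretreatment for screening tests, 1 or 5 h for others. Groups of five; locomotor activity counted 10 min in photocell activity cage, at least two groups per dose. ED50 = dose giving 50% inhibition versus controls, by probit analysis.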

[21] = test system: Mus musculus; assay: Suppression of aggressive behavior, after 1 hour of peroral administration in mouse; type: functional; conditions: po; procedure, shortened: as §3
[22] = Lethal dose in mice (LD50) following i.p. dosing; type: toxicity, organism-based; conditions: mouse, in vivo, ip
Procedure, shortened: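 Acute toxicity tested in mice by the intraperitoneal route. LD50 is the dose killing 50% of treated mice, computed by Finney probit analysis; values are approximate.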

[23] = test system: Rattus norvegicus; assay: Activity to evoke catalepsy, after 5 hour of peroral administration in rats; type: functional; conditions: po; procedure, shortened: as §5
[24] = test system: Mus musculus; assay: Inhibition of spontaneous motor activity, after 1 hour of peroral administration in mouse; type: functional; conditions: po; procedure, shortened: as §9

Structure (SMILES) | ED50 [1] [mg/kg] | ED50 [2] [mg/kg] | ED50 [3] [mg/kg] | ED50 [4] [mg/kg] | ED50 [5] [mg/kg] | ED50 [6] [mg/kg] | ED50 [7] [mg/kg] | ED50 [8] [mg/kg] | ED50 [9] [mg/kg] | ED50 [10] [mg/kg] | ED50 [11] [mg/kg] | ED50 [12] [mg/kg] | ED50 [13] [mg/kg] | ED50 [14] [mg/kg] | ED50 [15] [mg/kg] | ED50 [16] [mg/kg] | ED50 [17] [mg/kg] | ED50 [18] [mg/kg] | ED50 [19] [mg/kg] | ED50 [20] [mg/kg] | further results
CN(C)CCCN1c2ccccc2Sc2ccc(Cl)cc21 [CHLORPROMAZINE] | 4.1 | 2.4 | 3.4 | 2.2 | 4.4 | 36.5 | 10.3 | 3.1 | 3.2 | 3.3 | 6 | 10.3 | 19.4 | 13.6 | 28.9 | 41.6 | 6.8 | 10.3 |  |  | 
COc1ccccc1N1CCN(CCCC(=O)c2ccc(F)cc2)CC1 [FLUANISONE] | 16.4 | 18 | 12.5 | 15 | 14.7 | 20 | 50 | 20.1 | 20.7 |  |  | 18 | 17.8 | 50 | 63.2 |  | 25 | 50 | 8.6 | 7.7 | ED50 [21]: 6.1 mg/kg; LD50 [22]: 180 mg/kg; ED50 [23]: 13.9 mg/kg
O=C(CCCN1CCC(O)(c2ccc(Cl)cc2)CC1)c1ccc(F)cc1 [HALOPERIDOL] | 0.12 | 0.28 | 1.1 | 0.045 | 0.32 |  | 15 | 0.29 | 7 | 3.1 | 0.3 | 15.4 | 0.27 | 0.39 | 1.1 | 1.8 | 0.23 | 0.32 |  |  | ED50 [24]: 0.16 mg/kg
O=c1[nH]c(-c2ccc(F)cc2)c(CCN2CCN(c3cc(Cl)cc(Cl)c3)CC2)o1 [LODIPERONE] | 1.5 | 1.9 |  | 0.21 | 0.84 | 200 | 200 | 8.5 |  |  | 2.2 |  | 13.5 | 4.2 |  | 106 |  | 6.4 | 2.5 | 2.7 | ED50 [21]: 23.8 mg/kg; ED50 [24]: 2.7 mg/kg; LD50 [22]: > 2000 mg/kg; ED50 [23]: 24.3 mg/kg
COc1ccccc1N1CCN(CCc2oc(=O)[nH]c2-c2ccc(F)cc2)CC1 [ZOLOPERONE] | 4 | 15 | 9.8 | 4 | 15.9 |  | 62.5 | 4.7 | 41.1 | 37.3 | 7.1 | 55.6 | 5.3 | 12.4 | 10.4 | 60.7 | 3.5 | 11.6 | 1.5 | 4.6 | ED50 [21]: 4.7 mg/kg; ED50 [24]: 4.6 mg/kg; LD50 [22]: > 2000 mg/kg; ED50 [23]: 21.5 mg/kg
